The source of these data is ChEMBL document CHEMBL4219162, “Adamantane amine-linked chloroquinoline derivatives as chloroquine resistance modulating agents in Plasmodium falciparum” (Bioorg Med Chem Lett, 2018).

The subject of one data set is CHO. Kind of data set: Cytotoxicity against CHO cells by MTT assay. Particulars: Cricetulus griseus. The class given is cell-based. Summed up: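 Chinese hamster ovary cell growth and survival read by viable-cell reduction of yellow MTT to purple-blue formazan. IC50 derived. Emetine served as the cytotoxic reference drug.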
For data set [1], the system named is Plasmodium falciparum. Kind of data set: Antimalarial activity against chloroquine-sensitive Plasmodium falciparum NF54 infected in normal type A human erythrocytes incubated for 72 hrs by spectrophotometry based parasite lactate dehydrogenase assay. The class given is functional, organism-based. Particulars: NF54, 72 h. Summed up: (§1)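 Modified parasite lactate dehydrogenase (pLDH) assay run in parallel on CQ-sensitive NF54 and CQ-resistant K1 strains, with chloroquine as positive control. […], 37 °C, and the readout gave IC50.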

Data set [2] can be described thus: Reversal modification index, ratio of IC50 for chloroquine-resistant Plasmodium falciparum K1 infected in normal type A human erythrocytes to IC50 for chloroquine-sensitive Plasmodium falciparum NF54 infected in normal type A human erythrocytes relative to […]. The class given is functional. Summed up: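 Reversal modification index taken as the resistance index (IC50 K1/IC50 NF54) of each compound relative to the resistance index of chloroquine.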

The nature of data set [3]: Selectivity index, ratio of IC50 for CHO cells to IC50 for chloroquine-resistant Plasmodium falciparum K1 infected in normal type A human erythrocytes. Particulars: Chinese hamster; read-out: Ratio IC50. The class given is toxicity, cell-based. A digest of the protocol:
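Selectivity index computed as IC50 in Chinese hamster ovary cells, measured by MTT reduction to formazan, divided by IC50 against K1 from the pLDH assay.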

The test system of data set [4] is Plasmodium falciparum. Kind of data set: Antimalarial activity against chloroquine-resistant Plasmodium falciparum K1 infected in normal type A human erythrocytes incubated for 72 hrs by spectrophotometry based parasite lactate dehydrogenase assay. Type of data set: functional, organism-based. Particulars: K1, 72 h. A digest of the protocol: as §1
Data set [5] in a line: Resistance index, ratio of IC50 for chloroquine-resistant Plasmodium falciparum K1 infected in normal type A human erythrocytes to IC50 for chloroquine-sensitive Plasmodium falciparum NF54 infected in normal type A human erythrocytes. The class given is functional. Summed up: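 Resistance index computed as IC50 against K1 divided by IC50 against NF54, both from the pLDH assay.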

For data set [6], the system named is Plasmodium falciparum. Kind of data set: Potency index, ratio of IC50 for […] to IC50 for test compound for antimalarial activity against chloroquine-resistant Plasmodium falciparum K1 infected in normal type A human erythrocytes incubated for 72 hrs by spectrophotometry based parasite lactate dehydrogenase assay. The class given is functional.
Data set [7] in a line: Aqueous stability of the compound in pH 4.5 HEPES-buffer at 1 mg/ml at 37 degC after 72 hrs by UV spectroscopic method. Type of data set: physicochemical. The conditions noted are these: pH 4.5, 72 h. Summed up: (§2)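 Test compound at 1 mg/ml in aqueous HEPES-containing buffer, held at 37 °C for 72 h to check for degradation. pH 7.4 matches the pLDH antimalarial assay medium. pH 4.5 approximates the parasite's acidic digestive vacuole. Conditions mirror the pLDH assay procedure.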

The nature of data set [8]: Aqueous stability of the compound in pH 7.4 HEPES-buffer at 1 mg/ml at 37 degC after 72 hrs by UV spectroscopic method. Type of data set: physicochemical. The conditions noted are these: pH 7.4, 72 h. A digest of the protocol:
as §2

As usually defined, the IC50 is the concentration at which inhibition is half-maximal. Low values mean higher potency, high ones lower potency. In the data set on CHO, `CC[C@H]1CN2CCc3cc(OC)c(OC)cc3[C@@H]2C[C@@H]1C[C@H]1NCCc2cc(OC)c(OC)cc21` [EMETINE] gave an IC50 of 0.13 µM.
As for `OC12C3C4CC5C6C4C1C6C(C53)N2CCNc1ccnc2cc(Cl)ccc12` (centres undefined), the IC50 was 0.00984 µM with Plasmodium falciparum [1] and 0.0726 µM in the data set on Plasmodium falciparum [4]. Moreover, the “Ratio IC50” value in data set [2] came out at 5.22; in data set [5], 7.36. The selectivity ratio in data set [3] was determined as 131.
Consider `OC12CC3CC(CC(C3)N1CCCNc1ccnc3cc(Cl)ccc13)C2`, for which the “Ratio IC50” value in the data set on Plasmodium falciparum [6] was 3 - 4; in data set [2], 8.86; in data set [5], 4.34. Also, the half-maximal inhibitory concentration (IC50) in the data set with Plasmodium falciparum [1] came out at 0.0223 µM; with CHO, 45.2 µM; with Plasmodium falciparum [4], 0.0968 µM. Moreover, the selectivity ratio in data set [3] worked out at 467.
Regarding `OC12CC3CC(CC(C3)N1CCCCNc1ccnc3cc(Cl)ccc13)C2`, the IC50 with Plasmodium falciparum [1] was determined as 0.0339 µM; in the data set with CHO, 37.9 µM; in the data set with Plasmodium falciparum [4], 0.198 µM. Moreover, the results for the “Ratio IC50” value in [2] and in data set [5] were 6.59 and 5.84, respectively. Also, the selectivity ratio in data set [3] was 191.
Turning to `Clc1ccc2c(NCCCCN=C3C4CC5CC(C4)CC3C5)ccnc2c1`, the IC50 turned out to be 0.108 µM with Plasmodium falciparum [1], 57.1 µM with CHO and 0.784 µM in the data set on Plasmodium falciparum [4]. In addition, the “Ratio IC50” value worked out at 5.32 in [2] and 7.23 in [5]. Besides, the selectivity ratio in data set [3] was found to be 73.
On to `Clc1ccc2c(NCCCN=C3C4CC5CC(C4)CC3C5)ccnc2c1`, for which the Stability entry in [7] is recorded as “Unstable”; in data set [8] it was “Stable”. Also, the IC50 was 0.005 µM with Plasmodium falciparum [1], 66.4 µM with CHO and 0.192 µM in the data set on Plasmodium falciparum [4]. Further, in data set [2], the “Ratio IC50” value turned out to be 2.4. Moreover, the selectivity ratio in data set [3] worked out at 346.
Regarding `OC12CC3CC(CC(C3)N1CCCCCCNc1ccnc3cc(Cl)ccc13)C2`, the half-inhibitory concentration (IC50) was found to be 0.113 µM with Plasmodium falciparum [1], 80.8 µM in the data set with CHO and 0.284 µM with Plasmodium falciparum [4]. For the same compound, the “Ratio IC50” value in data set [2] is on record as 10.09; in data set [5], 3.81. Moreover, the selectivity ratio in [3] was 285.
On to `Clc1ccc2c(NCCCCCCN=C3C4CC5CC(C4)CC3C5)ccnc2c1`, for which the results for the IC50 in the data set on Plasmodium falciparum [1], with CHO and in the data set on Plasmodium falciparum [4] were 0.113 µM, > 103 µM and 1.58 µM, respectively. Further, the “Ratio IC50” value turned out to be 2.74 in data set [2] and 14.02 in [5]. Further, the selectivity ratio in data set [3] turned out to be 104.
In the data set on CHO, `CCN(CC)CCCC(C)Nc1ccnc2cc(Cl)ccc12` (centres undefined) [CHLOROQUINE] yielded an IC50 of 57.8 µM.
Regarding `OC12CC3CC(CC(C3)N1CCNc1ccnc3cc(Cl)ccc13)C2`, the entries for the “Ratio IC50” value (in the data set with Plasmodium falciparum [6]; in data set [2]; in data set [5]) were 3 - 4, 18.23 and 2.11, respectively. The IC50 was 0.0469 µM in the data set with Plasmodium falciparum [1], > 279 µM in the data set on CHO and 0.0989 µM with Plasmodium falciparum [4]. For the same compound, the selectivity ratio in data set [3] is > 2820.
Consider `Clc1ccc2c(NCCN=C3C4CC5CC(C4)CC3C5)ccnc2c1`, for which the “Ratio IC50” value in the data set with Plasmodium falciparum [6] is on record as 3 - 4; in [2] it was 10.8; in data set [5], 3.56. Moreover, the figures for the half-inhibitory concentration (IC50) with Plasmodium falciparum [1], in the data set with CHO and with Plasmodium falciparum [4] were 0.0263 µM, 98.5 µM and 0.0938 µM, respectively. Moreover, the selectivity ratio in data set [3] worked out at 1050.
